Assay results as given in ChEMBL document CHEMBL3593207, “Imidazole clubbed 1,3,4-oxadiazole derivatives as potential antifungal agents” (2015).

Assays:
Type in all cases: functional
[1] = tested on: Candida tropicalis; assay: Antifungal activity against Candida tropicalis ATCC 750 by broth microdilution assay
Summary of the method: (§1)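 CLSI M27-A3 broth microdilution. Compounds diluted to 1 mg/ml in 1% DMSO. Fluconazole (1 mg/ml) served as positive control, 1% DMSO as vehicle control, with media and culture controls. Triplicate at each concentration, repeated thrice. Inocula came from YPDA stocks subcultured in broth for 48 h at 37 °C.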

[2] = tested on: Candida tropicalis; assay: Antifungal activity against clinical isolates of Candida tropicalis 2029 by broth microdilution assay; summary of the method: as §1
[3] = tested on: Candida tropicalis; assay: Antifungal activity against clinical isolates of Candida tropicalis 2356 by broth microdilution assay; summary of the method: as §1
[4] = tested on: Candida albicans; assay: Antifungal activity against clinical isolates of Candida albicans 2367 by broth microdilution assay; summary of the method: as §1
[5] = tested on: Candida albicans; assay: Antifungal activity against clinical isolates of Candida albicans 2323 by broth microdilution assay; summary of the method: as §1
[6] = tested on: Candida albicans; assay: Antifungal activity against clinical isolates of Candida albicans 2779 by broth microdilution assay; summary of the method: as §1
[7] = tested on: Candida albicans; assay: Antifungal activity against Candida albicans ATCC 10261 by broth microdilution assay; summary of the method: as §1

MIC [1] [µg/mL] | MIC [2] [µg/mL] | MIC [3] [µg/mL] | MIC [4] [µg/mL] | MIC [5] [µg/mL] | MIC [6] [µg/mL] | MIC [7] [µg/mL] | SMILES
> 1000 | > 1000 | > 1000 | > 1000 | > 1000 | > 1000 | > 1000 | CCc1ccnc(-c2nccn2Cc2nnc(-c3ccccc3Cl)o2)c1
> 1000 | > 1000 | > 1000 | > 1000 | > 1000 | > 1000 | > 1000 | CCc1ccnc(-c2nccn2Cc2nnc(Cc3ccc(C(C)C)cc3)o2)c1
> 1000 | > 1000 | > 1000 | > 1000 | > 1000 | > 1000 | > 1000 | CCc1ccnc(-c2nccn2Cc2nnc(-c3ccc(Cl)cc3Cl)o2)c1
> 1000 | > 1000 | > 1000 | > 1000 | > 1000 | > 1000 | > 1000 | CCc1ccnc(-c2nccn2Cc2nnc(COc3ccc(Cl)cc3)o2)c1
